From ChEMBL document CHEMBL3271939, “Studies of antitumor agents. 1. Resolution of racemic 1-(tetrahydro-2-furanyl)-k-fluorouracil into the R and S isomers and examination of the biological activities of the isomers” (J Med Chem, 1977)
Values after ≈ are worked out from the molar mass of the structure shown.

Assays:
[1] = test system: Klebsiella pneumoniae; assay: Antibacterial activity against Klebsiella pneumoniae ATCC 10031 assessed as growth inhibition after 24 hrs by plate dilution method; format: functional; settings: ATCC 10031, 24 h
Procedure, shortened: (§1)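 MIC determined by standard plate dilution in defined medium […], plates incubated 37 °C for 24 h.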

[2] = test system: Micrococcus flavus; assay: Antibacterial activity against Micrococcus flavus ATCC 10240 assessed as growth inhibition after 24 hrs by plate dilution method; format: functional; settings: ATCC 10240, 24 h; procedure, shortened: as §1
[3] = test system: Rattus norvegicus; assay: Toxicity in Donryu rat allografted with rat Yoshida cells assessed as body weight at 90 mg/kg, ip administered daily for 7 days starting 24 hrs after tumor inoculation measured on 10th day post-tumor inoculation (reference value: 53 gms); format: organism-based; design: dose 90 mg/kg, route intraperitoneal; settings: in vivo
Procedure, shortened: (§2)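 Male Donryu rats (120 ± 5 g) inoculated s.c. in inguinal region with 5×10^6 AH-130 carcinoma or Yoshida sarcoma cells per rat; drug 90 mg/kg i.p. daily for 7 days starting 24 h later; six animals per group. Body weight and tumor weight measured on day 10 after inoculation; tumor weight compared with untreated control group to give % inhibition.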

[4] = test system: Bacillus subtilis; assay: Antibacterial activity against Bacillus subtilis ATCC 6633 assessed as growth inhibition after 24 hrs by plate dilution method; format: functional; settings: ATCC 6633, 24 h; procedure, shortened: as §1
[5] = test system: YOSHIDA; assay: Antitumor activity against rat Yoshida cells allografted in Donryu rat assessed as inhibition of tumor growth at 90 mg/kg, ip administered daily for 7 days starting 24 hrs after tumor inoculation measured on 10th day post-tumor inoculation; format: functional; settings: route intraperitoneal, read-out: TGI; procedure, shortened: as §2
[6] = test system: Rattus norvegicus; assay: Toxicity in Donryu rat allografted with rat AH-130 cells assessed as body weight at 90 mg/kg, ip administered daily for 7 days starting 24 hrs after tumor inoculation measured on 10th day post-tumor inoculation (reference value: 64.1 gms); format: organism-based; design: dose 90 mg/kg, route intraperitoneal; settings: in vivo; procedure, shortened: as §2
[7] = Antitumor activity against rat AH-130 cells allografted in Donryu rat assessed as inhibition of tumor growth at 90 mg/kg, ip administered daily for 7 days starting 24 hrs after tumor inoculation measured on 10th day post-tumor inoculation; format: functional; settings: route intraperitoneal, read-out: TGI; procedure, shortened: as §2
[8] = test system: Micrococcus luteus; assay: Antibacterial activity against Sarcina lutea ATCC 9341 assessed as growth inhibition after 24 hrs by plate dilution method; format: functional; settings: ATCC 9341, 24 h; procedure, shortened: as §1
[9] = Drug metabolism in mouse liver microsomes assessed as fluorouracil release by measuring antibacterial activity against Staphylococcus aureus 209P at 200 ug after 4 hrs by thin layer cup method; format: ADME
Procedure, shortened: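 Mouse liver microsome fraction suspended in 10 mM phosphate buffer pH 7.4 with 1.15% KCl (equivalent to 25% homogenate); 0.8 mL suspension plus 200 µg isomer in 1 mL, no NADPH, 37 °C for 4 h. Unchanged substrate removed by CHCl3 extraction; released FU in neutralized aqueous layer quantified by antibacterial activity against S. aureus 209P, thin-layer-cup method.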

[10] = test system: YOSHIDA; assay: Antitumor activity against rat Yoshida cells allografted in Donryu rat assessed as tumor weight at 90 mg/kg, ip administered daily for 7 days starting 24 hrs after tumor inoculation measured on 10th day post-tumor inoculation (reference value: 3.65 +/- 0.60 gms); format: functional; settings: route intraperitoneal; procedure, shortened: as §2
[11] = Antitumor activity against rat AH-130 cells allografted in Donryu rat assessed as tumor weight at 90 mg/kg, ip administered daily for 7 days starting 24 hrs after tumor inoculation measured on 10th day post-tumor inoculation (reference value: 4.73 +/- 1.19 gms); format: functional; settings: route intraperitoneal; procedure, shortened: as §2
[12] = test system: Brevundimonas diminuta; assay: Antibacterial activity against Pseudomonas diminuta IAM 1513 assessed as growth inhibition after 24 hrs by plate dilution method; format: functional; settings: IAM 1513, 24 h; procedure, shortened: as §1
[13] = test system: Staphylococcus aureus; assay: Antibacterial activity against Staphylococcus aureus ATCC 6538P assessed as growth inhibition after 24 hrs by plate dilution method; format: functional; procedure, shortened: as §1
[14] = test system: Proteus vulgaris; assay: Antibacterial activity against Proteus vulgaris IFO 3045 assessed as growth inhibition after 24 hrs by plate dilution method; format: functional; settings: IFO 3045, 24 h; procedure, shortened: as §1
[15] = Drug metabolism in mouse liver microsomes assessed as fluorouracil release by measuring antibacterial activity against Staphylococcus aureus 209P at 200 ug after 4 hrs by thin layer cup method in presence of NADPH; format: ADME
Procedure, shortened: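 Mouse liver microsomes in 10 mM phosphate buffer pH 7.4, 1.15% KCl (25% homogenate equivalent); 0.8 mL suspension, 0.1 mL of 50 mM NADPH stock, 200 µg isomer, made to 1 mL; 37 °C, 4 h. After CHCl3 extraction of unchanged substrate, FU in neutralized aqueous phase bioassayed against S. aureus 209P by thin-layer-cup method.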

[16] = test system: Escherichia coli; assay: Antibacterial activity against Escherichia coli NIHJ assessed as growth inhibition after 24 hrs by plate dilution method; format: functional; procedure, shortened: as §1

SMILES | MIC [1] [µM] | MIC [2] [µM] | Activity [3] [g] | MIC [4] [µM] | inhibition in vivo at 90 mg/kg [5] [%] | Activity [6] [g] | inhibition in vivo at 90 mg/kg [7] [%] | MIC [8] [µM] | Drug metabolism [9] [µg/mL] | Activity [10] [g] | Activity [11] [g] | MIC [12] [µM] | MIC [13] [µM] | MIC [14] [µM] | Drug metabolism [15] [µg/mL] | MIC [16] [µM]
O=c1[nH]c(=O)n([C@H]2CCCO2)cc1F | > 1000 | 750 (≈ 150 µg/mL) | 42 | 780 (≈ 156 µg/mL) | 33.7 | 40.2 | 61.5 | 6 (≈ 1.2 µg/mL) | 0.51 | 2.42 | 1.82 | > 1000 | 12 (≈ 2.4 µg/mL) | > 1000 | 10.32 | > 1000
O=c1[nH]c(=O)n([C@@H]2CCCO2)cc1F | > 1000 | 375 (≈ 75.1 µg/mL) | 39.3 | > 1000 | 40.6 | 33 | 71.9 | 12 (≈ 2.4 µg/mL) | 0.72 | 2.17 | 1.33 | > 1000 | 12 (≈ 2.4 µg/mL) | > 1000 | 13.16 | > 1000
O=c1[nH]c(=O)n(C2CCCO2)cc1F (racemic) [TEGAFUR] | > 1000 | 750 (≈ 150 µg/mL) | 33.2 | 780 (≈ 156 µg/mL) | 38.9 | 33 | 51.4 | 12 (≈ 2.4 µg/mL) |  | 2.23 | 2.3 | > 1000 | 12 (≈ 2.4 µg/mL) | > 1000 |  | > 1000
O=c1[nH]cc(F)c(=O)[nH]1 [FLUOROURACIL] | 601 (≈ 78.2 µg/mL) | 0.00425 (≈ 0.000553 µg/mL) |  | 4.62 (≈ 0.601 µg/mL) |  |  |  | 0.0723 (≈ 0.0094 µg/mL) |  |  |  | > 1000 | 0.0723 (≈ 0.0094 µg/mL) | 18.5 (≈ 2.41 µg/mL) |  | 18.6 (≈ 2.42 µg/mL)
